Laboratory results taken from paper PMC4559355 (Journal of nuclear medicine : official publication, Society …, 2015).

Legend:
[1] = Mouse serum stability; type: in vitro ADME; conditions: mouse serum 0.5 mL + radiotracer 12.5 µL (0.74 MBq), 37°C, 60 min, ethanol precipitation of serum proteins, HPLC
[2] = HPLC analysis of urine metabolites; type: in vivo; conditions: mouse urine, ethanol precipitation
[3] = system: DX3puroβ6 (αvβ6 +) cells; test: Cell binding and internalization, DX3puroβ6 cells; type: cell-based; conditions: in vitro, ratio x:1
Method in brief: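 Radiolabelled tracer was incubated with DX3puroβ6 (αvβ6+) and DX3puro (αvβ6−) cells for 60 min, n = 4 per cell line and condition. Bound and internalized activity are each expressed as a fraction of total radioactivity, with SD. Uptake and internalization ratios are DX3puroβ6 over DX3puro values.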

[4] = Biodistribution, nontumor organs; type: in vivo; conditions: female, athymic nude, mouse, iv, total radioactivity
[5] = system: DX3puroβ6 tumor; test: Radiotracer stability in DX3puroβ6 tumor; type: in vivo, mouse; conditions: tumor collected 1 h after injection, homogenized, ethanol precipitation, HPLC
Method in brief: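 Female athymic nude mice carried paired subcutaneous DX3puroβ6 and DX3puro xenografts (3 × 10^6 cells each, opposite flanks). After intravenous radiotracer, the DX3puroβ6 tumor was harvested at 1 h and homogenized. Proteins were removed by ethanol precipitation, and the supernatant was analysed by HPLC for intact radiotracer.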

[6] = Stability in phosphate-buffered saline; type: physicochemical; conditions: formulated in phosphate-buffered saline
[7] = system: BxPC-3 tumor (αvβ6-positive); test: Biodistribution, BxPC-3 xenograft tumor; type: in vivo; conditions: BxPC-3 mouse model, ratio x:1
[8] = system: BxPC-3 tumor; test: Radiotracer stability in BxPC-3 tumor; type: in vivo, mouse; conditions: tumor collected 1 h after injection, homogenized, ethanol precipitation, HPLC
Method in brief: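 BxPC-3 xenografts came from 3.5 × 10^6 cells injected subcutaneously in female athymic nude mice. Radiotracer was given intravenously. Tumor was excised 1 h later and homogenized. Proteins were precipitated with ethanol, and supernatant aliquots were analysed by HPLC for intact versus degraded radiotracer.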

[9] = system: DX3puroβ6 tumor (αvβ6-positive); test: Biodistribution, DX3puroβ6 xenograft tumor; type: in vivo, mouse; conditions: ratio x:1; for DX3puroβ6/DX3puro tumor uptake ratio: paired DX3puroβ6–DX3puro mouse model
Method in brief: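 Female athymic nude mice received subcutaneous DX3puro and DX3puroβ6 cells (3 × 10^6 each) on opposite flanks. Radiotracer in phosphate-buffered saline was given at 1.1–2.0 MBq/animal by tail-vein injection under 2% isoflurane. Mice were killed under 4% isoflurane at 1, 2 and 4 h (n = 3/time point). Tissues were rinsed and γ-counted; values are decay-corrected %ID/g, and ratios are taken from these.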

[10] = gallbladder, stomach, intestine
[11] = paired mouse model, throughout (1, 2 and 4 h)

CC(C)C[C@H](NC(=O)[C@H](CC(=O)O)NC(=O)CNC(=O)[C@H](CCCNC(=N)N)NC(=O)[C@H](CC(C)C)NC(=O)[C@H](CC(N)=O)NC(=O)[C@@H]1CCCN1C(=O)[C@@H](NC(=O)[C@H](C)NC(=O)[C@H](CC(N)=O)NC(=O)CCOCCOCCOCCOCCOCCOCCOCCOCCOCCOCCOCCOCCOCCOCCOCCOCCOCCOCCOCCOCCOCCOCCOCCOCCOCCOCCOCCOCCNC(=O)c1ccc(F)cc1)C(C)C)C(=O)N[C@@H](CCC(N)=O)C(=O)N[C@H](C(=O)N[C@@H](CC(C)C)C(=O)N[C@@H](C)C(=O)N[C@@H](CCC(N)=O)C(=O)N[C@@H](CCCCN)C(=O)N[C@H](C(=O)N[C@@H](C)C(=O)N[C@@H](CCCNC(=N)N)C(=O)N[C@H](C(=O)NCCOCCOCCOCCOCCOCCOCCOCCOCCOCCOCCOCCOCCOCCOCCOCCOCCOCCOCCOCCOCCOCCOCCOCCOCCOCCOCCOCCOCCC(N)=O)[C@@H](C)O)C(C)C)C(C)C [compound 5, ^18F-FBA-PEG28-A20FMDV2-PEG28]
Radiotracer remaining intact in mouse serum [1]: 80% | Minor new peak in urine HPLC (slightly longer retention time) [2]: 18% | Internalization ratio for the DX3puroβ6–DX3puro cell pair [3]: 41 | Uptake (binding) ratio for the DX3puroβ6–DX3puro cell pair [3]: 20 | tissue uptake at 1 h [4, 10]: < 15 %ID/g | tissue uptake at 1 h ([4]; pancreas): 0.46 ± 0.07 %ID/g | tissue uptake at 4 h ([4]; pancreas): 0.25 ± 0.07 %ID/g | Apparent metabolic breakdown of radioactivity extracted from DX3puroβ6 tumor [5]: less than 20% | Stable in phosphate-buffered saline (time) [6]: ≥ 4 h | BxPC-3–to–blood ratio ([7]; 4 h): greater than 20 | BxPC-3–to–liver ratio ([7]; 4 h): greater than 20 | BxPC-3–to–pancreas ratio [7]: ≥ 9 | Apparent breakdown of radioactivity extracted from BxPC-3 tumor [8]: less than 20% | DX3puroβ6/DX3puro tumor uptake ratio ([9]; 1 h): 6.5 | DX3puroβ6/DX3puro tumor uptake ratio ([9]; 4 h): 10.7 | DX3puroβ6 tumor–to–blood ratio [9, 11]: greater than 4.5

CC(C)C[C@H](NC(=O)[C@H](CC(=O)O)NC(=O)CNC(=O)[C@H](CCCNC(=N)N)NC(=O)[C@H](CC(C)C)NC(=O)[C@H](CC(N)=O)NC(=O)[C@@H]1CCCN1C(=O)[C@@H](NC(=O)[C@H](C)NC(=O)[C@H](CC(N)=O)NC(=O)c1ccc(F)cc1)C(C)C)C(=O)N[C@@H](CCC(N)=O)C(=O)N[C@H](C(=O)N[C@@H](CC(C)C)C(=O)N[C@@H](C)C(=O)N[C@@H](CCC(N)=O)C(=O)N[C@@H](CCCCN)C(=O)N[C@H](C(=O)N[C@@H](C)C(=O)N[C@@H](CCCNC(=N)N)C(=O)N[C@H](C(=O)NCCOCCOCCOCCOCCOCCOCCOCCOCCOCCOCCOCCOCCOCCOCCOCCOCCOCCOCCOCCOCCOCCOCCOCCOCCOCCOCCOCCOCCC(N)=O)[C@@H](C)O)C(C)C)C(C)C [compound 4, ^18F-FBA-A20FMDV2-PEG28]
Radiotracer remaining intact in mouse serum [1]: 76% | Internalization ratio for the DX3puroβ6–DX3puro cell pair [3]: 9.4 | Uptake (binding) ratio for the DX3puroβ6–DX3puro cell pair [3]: 7.1 | tissue uptake at 1 h [4, 10]: < 15 %ID/g | Stable in phosphate-buffered saline (time) [6]: ≥ 4 h | DX3puroβ6 tumor–to–DX3puro tumor ratio [9, 11]: greater than 2.5 | DX3puroβ6 tumor–to–blood ratio [9, 11]: greater than 2
